Published values of several laboratories.
Protocols differ between the studies behind these lines.
Target: Serine/threonine-protein kinase Nek7 (NEK7, Homo sapiens, UniProt Q8TDX7)

CN(C)c1ncc(F)c(-c2cnn3ncccc23)n1 — remaining binding (binding; 1 µM): 95%
CC(=O)Nc1c(C(C)=O)c(=O)n(C)c2nc(-c3ccc(Cl)cc3Cl)c(-c3ccc(Cl)cc3)cc12 — remaining binding (cell-free assay; competition with immobilised ligand; 1 µM): 100%
CN(C)c1nccc(-c2cnn3ncccc23)n1 — remaining binding (binding; 1 µM): 92%
CC(C)CC(=O)N1CCc2nc(-c3ccc(Br)cc3)nc(N(C)Cc3ccccc3)c2C1 — remaining binding (cell-free assay; competition with immobilised ligand; 0.1 µM): 100%
O=C(Nc1c[nH]nc1C(=O)NC1CCNCC1)c1cc(F)cc(F)c1 — remaining binding (binding; competition with immobilised ligand; 1 µM): 100%
CNC(=O)[C@@H]1CC[C@@H](n2c(-c3ccc4cnccc4c3)nc3ccc(C(=O)NCc4cccc(C(N)=O)c4)cc32)C1 — remaining binding (binding; competition with immobilised ligand; 1 µM): 92%
O=C(Nc1cnc(Oc2ccc(F)cc2)nc1)N1CCc2ncccc2[C@@H]1c1ccc(F)cc1 — remaining binding (cell-free assay; competition with immobilised ligand; 1 µM): 84%
c1cncc(-c2cccc(Nc3nccc(NC4CCCCC4)n3)c2)c1 — remaining binding (binding; competition with immobilised ligand; 10 µM): 79%
O=C(c1ccc(Nc2ncc(Cl)c(-c3cc4ccccc4s3)n2)cc1)N1CCC(N2CCCC2)CC1 — remaining binding (binding; competition with immobilised ligand; 1 µM): 4.5%
COc1cc(-c2cn(C3CCc4ccccc4N(CC(F)(F)F)C3=O)nn2)ccc1-n1ccc(C)n1 (centres unmarked) — remaining binding (cell-free assay; competition with immobilised ligand; 1 µM): 100%
O=C(NCCCN1CCOCC1)c1ccc(Nc2ncc(Cl)c(-c3ccc(Cl)s3)n2)cc1 — remaining binding (binding; competition with immobilised ligand; 1 µM): 1.2%
CC(=O)C1=C(C)N(c2cccc(C(F)(F)F)c2)C(=O)N[C@@H]1c1ccc(C#N)nc1 — remaining binding (cell-free assay; competition with immobilised ligand; 1 µM): 100%
CN(c1nccc(-c2cnn3ncccc23)n1)C1CC1 — remaining binding (binding; 1 µM): 100%
C[C@@H](c1ccc(-n2cnc3c(N)ncnc32)cc1)N1CCc2nn(C)c(Cc3ccccc3)c2C1=O — remaining binding (binding; competition with immobilised ligand; 0.1 µM): 94%
F[C@@H]1CCN(c2nccc(-c3cnn4ncccc34)n2)C1 — remaining binding (binding; 1 µM): 100%
O=C(Nc1cccnn1)N1CCC(=Cc2cccc(Oc3ccc(C(F)(F)F)cn3)c2)CC1 — remaining binding (cell-free assay; competition with immobilised ligand; 1 µM): 100%
N[C@@H]1CCN(c2nccc(-c3cnn4ncccc34)n2)C1 — remaining binding (binding; 1 µM): 100%
COc1cnc(Nc2cccc(S(N)(=O)=O)c2)nc1N1CCN(c2ccccc2)CC1 — remaining binding (binding; competition with immobilised ligand; 1 µM): 74%
COc1cccc(CNC(=O)c2nc3scc(COCc4ccc(C(=O)O)cc4)c3c(=O)[nH]2)c1 — remaining binding (cell-free assay; competition with immobilised ligand; 1 µM): 100%
C[C@@H]1CCN(c2nccc(-c3cnn4ncccc34)n2)C1 — remaining binding (binding; 1 µM): 89%
FC(F)(F)Oc1cccc(-c2cnc3ccc(-c4ccncc4)nn23)c1 — remaining binding (cell-free assay; competition with immobilised ligand; 5 µM): 91%
CN(C)c1nccc(-c2cnc3ncccn23)n1 — remaining binding (binding; 1 µM): 90%
O=C(c1ccc(Nc2nccc(-c3cc4ccccc4s3)n2)cc1)N1CCC(N2CCCC2)CC1 — remaining binding (binding; competition with immobilised ligand; 1 µM): 79%
